Consider eleven compounds from ChEMBL document CHEMBL2057095, “Discovery and SAR of orally efficacious tetrahydropyridopyridazinone PARP inhibitors for the treatment of cancer” (Bioorg Med Chem, 2012).

Data set [1] in a line: AUC (0 to 3 hrs) in mouse at 10 mg/kg, po. In kind it is ADME, organism-based. Also noted: time < 3 hr, dose 10 mg/kg, route oral. As to conditions: plasma. In a few lines: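 Screening mouse PK: single oral dose of 10 mg/kg; plasma concentrations determined up to 3 h.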
Data set [2] is described as follows: Half life in mouse at 3 mg/kg, iv. In kind it is ADME, organism-based. As to conditions: in vivo. Also noted: dose 3 mg/kg, route intravenous. In a few lines: (§1)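 Standard mouse PK: oral dose of 10 mg/kg and intravenous dose of 3 mg/kg; plasma concentrations determined up to 8 h.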
Data set [3] in a line: (§2) Clearance in mouse at 10 mg/kg, po and 3 mg/kg, iv. In kind it is ADME, organism-based. Conditions: in vivo. The method in brief: as §1
Data set [4] can be described thus: (§3) Oral bioavailability in mouse at 10 mg/kg. In kind it is ADME, organism-based. Conditions: in vivo. In a few lines:
as §1

Data set [5] relates to Mus musculus. The experiment in a line: (§4) Toxicity in C57BL/6 mouse bearing B16F10 tumor assessed as body weight loss at […], po administered BID from day 5 to day 9 post-tumor implantation co-administered with temozolomide relative to vehicle-treated control. In kind it is organism-based. Also noted: route oral. Conditions: in vivo.
A short description of data set [6]: Volume of distribution at steady state in mouse at 10 mg/kg, po and 3 mg/kg, iv. In kind it is ADME, organism-based. Conditions: in vivo, read-out: Vdss. In a few lines:
as §1

Data set [7] concerns Mus musculus. The data set can be described thus: Toxicity in C57BL/6 mouse bearing B16F10 tumor assessed as body weight loss at 5 mg/kg/day, po administered BID from day 5 to day 9 post-tumor implantation co-administered with temozolomide relative to vehicle-treated control. In kind it is organism-based. Also noted: route oral. Conditions: in vivo. The method in brief:
(§5)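 Syngeneic B16F10 model: 6 × 10⁴ cells with 50% matrigel implanted s.c. into the flank of female C57BL/6 mice (6–8 weeks, 20 g). […] TMZ given orally at 50 mg/kg/day once daily over the same days. Tumor growth and body weight monitored.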

The subject of data set [8] is B16-F10. The experiment in a line: Potentiation of TMZ antitumor activity against mouse B16F10 cells xenografted in po dosed C57BL/6 mouse assessed as increase in tumor growth inhibition administered BID from day 5 to day 9 post-tumor implantation. The data set is classed as functional, organism-based. The method in brief: as §5
A short description of data set [9]: (§6) AUC (0 to 8 hrs) in mouse at 10 mg/kg, po. Conditions: plasma. Also noted: time < 8 hr, dose 10 mg/kg, route oral. In kind it is ADME, organism-based, Plasma. The method in brief:
as §1

Data set [10] concerns Mus musculus. Described as §4. In kind it is organism-based. Also noted: route oral. Conditions: in vivo. This is another data set of the same source.
Data set [11] is described as follows: Cmax in mouse at 10 mg/kg, po. The data set is classed as ADME, organism-based. Also noted: dose 10 mg/kg, route oral. As to conditions: in vivo. The method in brief: as §1
Data set [12] relates to Mus musculus. The data set can be described thus: Toxicity in C57BL/6 mouse bearing B16F10 tumor assessed as body weight loss at 50 mg/kg/day, po administered QD from day 5 to day 10 post-tumor implantation relative to vehicle-treated control. In kind it is organism-based. Also noted: route oral. As to conditions: in vivo. In a few lines:
(§7)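 Syngeneic B16F10 melanoma: 6 × 10⁴ cells in 50% matrigel injected s.c. into the flank of female C57BL/6 mice, 6–8 weeks old, 20 g. PARP inhibitor given orally on days 5–10 at 10, 30 or 60 mg/kg/day, bid. TMZ given orally at 50 mg/kg/day, qd, days 5–10. Tumor growth and body weight followed to day 21.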

Data set [13] deals with Mus musculus. The data set can be described thus: Toxicity in C57BL/6 mouse bearing B16F10 tumor assessed as body weight loss at 50 mg/kg/day, po administered QD from day 5 to day 9 post-tumor implantation relative to vehicle-treated control. In kind it is organism-based. Also noted: route oral. As to conditions: in vivo. The method in brief: as §5
Data set [14] relates to Mus musculus. The data set can be described thus: Antitumor activity against B16F10 tumor xenografted in C57BL/6 mouse assessed as tumor growth inhibition at 50 mg/kg/day, po administered QD from day 5 to day 10 post-tumor implantation. In kind it is organism-based. Also noted: route oral. As to conditions: C57BL/6, B16-F10, po, read-out: GI. The method in brief:
as §7

Data set [15] has as its system Mus musculus. Described as §2. As to conditions: in vivo. The data set is classed as ADME, organism-based. In a few lines: as §1
Data set [16] relates to Mus musculus. The data set is described as §3. As to conditions: in vivo. In kind it is ADME, organism-based. In a few lines:
as §1

Data set [17] concerns Mus musculus. Described as §6. In kind it is ADME, organism-based, Plasma. Also noted: time < 8 hr, dose 10 mg/kg, route oral. As to conditions: in vivo, 8 h. The method in brief:
as §1

In data set [18] the test system is Mus musculus. The experiment in a line: Toxicity in C57BL/6 mouse bearing B16F10 tumor assessed as body weight loss at 60 mg/kg/day, po administered BID from day 5 to day 10 post-tumor implantation co-administered with temozolomide relative to vehicle-treated control. Conditions: in vivo.
Data set [19] deals with Mus musculus. The experiment in a line: Toxicity in C57BL/6 mouse bearing B16F10 tumor assessed as mortality at 10 to 30 mg/kg/day, po administered BID from day 5 to day 10 post-tumor implantation co-administered with temozolomide. The data set is classed as organism-based. Also noted: route oral. As to conditions: in vivo.
For data set [20], the system named is Mus musculus. The data set can be described thus: Toxicity in C57BL/6 mouse bearing B16F10 tumor assessed as body weight loss at 30 mg/kg/day, po administered BID from day 5 to day 10 post-tumor implantation co-administered with temozolomide relative to vehicle-treated control. The data set is classed as organism-based. Also noted: route oral. Conditions: in vivo. The method in brief: as §7

In data set [21] the test system is B16-F10. The experiment in a line: Potentiation of temozolomide-induced antitumor activity against mouse B16F10 cells xenografted in po dosed C57BL/6 mouse assessed as tumor growth inhibition administered BID from day 5 to day 10 post-tumor implantation. In kind it is functional, organism-based. In a few lines:
as §7

Molecules are shown by their SMILES.

In the case of `O=C(c1cc(Cc2n[nH]c(=O)c3c2NCCC3)ccc1F)N1CCN(c2ccccc2)CC1`, in data set [1], the AUC(0-t) (commonly the area under the concentration-time curve up to a stated or last time point) at 3 h amounted to 2900 ng·h/mL.

Take `O=C(c1cc(Cc2n[nH]c(=O)c3c2NCCC3)ccc1F)N1CCN(c2ccccn2)CC1`: the half-life (usually how long it takes for the measured level to halve) in data set [2] is 156 min. In [1], this compound showed an AUC(0-t) at 3 h of 2900 ng·h/mL. This compound also showed a clearance in data set [3] of 34 mL/min/kg. The bioavailability – broadly, the share of a dose that reaches the circulation, judged against a reference dose that is usually intravenous – in [4] was 67%. For the same compound, the Activity in [5] is 3%; in [7], 21%; in data set [8] it was “Dose-dependent effect”; in data set [10] it was 3%. The Vd in data set [6] stood at 7.66 L/kg. This compound also yielded an AUC(0-t) at 8 h in data set [9] of 5950 ng·h/mL. Besides, the Cmax – broadly, the maximum level reached in the sampled fluid or tissue – in data set [11] was found to be 2010 ng/mL.

In the case of `CC(=O)N1CCN(C(=O)c2cc(Cc3n[nH]c(=O)c4c3NCCC4)ccc2F)CC1`, the AUC(0-t) at 3 h in data set [1] was determined as 70 ng·h/mL.

Regarding `O=C(c1cc(Cc2n[nH]c(=O)c3c2NCCC3)ccc1F)N1CCN(C(=O)C(F)(F)F)CC1`, the AUC(0-t) at 3 h in [1] is 70 ng·h/mL.

Turning to `Cn1nnc2c(C(N)=O)ncn2c1=O` [TEMOZOLOMIDE], the Activity in data set [12] amounted to 1%; in data set [13], 2%. Moreover, in data set [14], the inhibition at 50 mg/kg was 30%.

The compound `O=C(c1cc(Cc2n[nH]c(=O)c3c2CCCC3)ccc1F)N1CCN(c2ncccn2)CC1` gave a half-life in [2] of 21.6 min. Also, the CL in [15] was 4.55 L/h/kg. This compound also returned a F in data set [16] of 48%. In addition, the Vd in data set [6] was determined as 2.33 L/kg. Further, the AUC (in general, the area under the concentration-time curve, a measure of exposure) in data set [17] was determined as 2.38 µg·h/mL. In data set [11], this compound yielded a Cmax of 1030 ng/mL.

In turn, `O=C1CCCC(=O)N1c1cc(Cc2n[nH]c(=O)c3c2NCCC3)ccc1F` had an AUC(0-t) at 3 h in data set [1] of 70 ng·h/mL.

`O=C1CCCN1c1cc(Cc2n[nH]c(=O)c3c2NCCC3)ccc1F` had a half-life in [2] of 29.4 min. The CL in data set [15] was determined as 7.43 L/h/kg. This compound yielded a F in data set [16] of 106%. For the same compound, the Activity in data set [18] was 12%; in data set [19] it was “Non-toxic”; in [20], 3%; in data set [21], “Dose-dependent effect”. For the same compound, the Vd in [6] was 5.25 L/kg. In data set [17], this compound returned an AUC of 3.11 µg·h/mL. For the same compound, the Cmax in data set [11] is 1500 ng/mL.

As for `O=C(c1cc(Cc2n[nH]c(=O)c3c2CCCC3)ccc1F)N1CCN(c2ccccn2)CC1`, the half-life in [2] is 66 min. For the same compound, the CL in data set [15] was determined as 5.92 L/h/kg. In data set [16], this compound gave an F of 74%. In data set [6], the Vd worked out at 9.48 L/kg. In addition, the AUC in data set [17] stood at 2.7 µg·h/mL. Further, the Cmax in [11] was determined as 1090 ng/mL.

Take `O=C1CCCN1c1cc(Cc2n[nH]c(=O)c3c2CCCC3)ccc1F`: the half-life in data set [2] was 16.8 min. Moreover, the CL in data set [15] turned out to be 11.72 L/h/kg. In addition, the F in [16] is listed as 13%. Further, in data set [6], the Vd was 4.78 L/kg. The AUC in [17] was determined as 0.33 µg·h/mL. The same compound came in with a Cmax in [11] of 140 ng/mL.

Turning to `O=C(c1cc(Cc2n[nH]c(=O)c3c2NCCC3)ccc1F)N1CCN(c2ncccn2)CC1`, the half-life in [2] is 232 min. In addition, the AUC(0-t) at 3 h in data set [1] came to 2900 ng·h/mL. Moreover, the clearance in data set [3] was 14.8 mL/min/kg. Also, the bioavailability in data set [4] is 36%. For the same compound, the Vd in data set [6] amounted to 4.99 L/kg. In data set [9], this compound had an AUC(0-t) at 8 h of 9060 ng·h/mL. Also, the peak level in [11] (Cmax) was 5600 ng/mL.
